Assays:
Assay type in all cases: functional
Rattus norvegicus [1] = test: Percentage reduction of thrombus formation by weight in rat (intraperitoneal administration); parameters: concentration or dose not given beside the values
Outline: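 Rat venous stasis thrombosis model using a factor Xa thrombogenic challenge 4 h after intraperitoneal dosing in carboxymethylcellulose at 5 mL/kg. Dose was 100 mg/kg when the mouse lethal dose exceeded 800 mg/kg, otherwise 1/10 of LD50. Body temperature was kept near 37 °C. Thrombus was excised from the split vein, dried 24 h at 55 °C and weighed. Read-out is % reduction in thrombus weight, with 5–10 rats per lot.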

Rattus norvegicus [2] = test: Antithrombotic activity at 1/10 mg/kg for lethal dose in rat
Outline: (§1)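 Rat venous thrombosis model with factor Xa as the thrombogenic stimulus, injected 4 h after intraperitoneal dosing in (carboxymethyl)cellulose vehicle (5 mL/kg). Dose was 1/10 of the mouse LD50. Body temperature was kept near 37 °C. The vein was clamped 15 min after partial flow was restored. The thrombus was dried 24 h at 55 °C and weighed. The result is % reduction of thrombus weight, with 5–10 rats per lot.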

Rattus norvegicus [3] = test: Antithrombotic activity was determined at 100 mg/kg for nonlethal dose in rat
Outline: (§2)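 Rats received 100 mg/kg intraperitoneally in (carboxymethyl)cellulose (5 mL/kg), for substances with a mouse lethal dose above 800 mg/kg. Factor Xa was injected 4 h later to induce venous thrombosis, with body temperature near 37 °C. Clamps were placed 15 min after partial flow was restored. The thrombus was excised, dried 24 h at 55 °C and weighed. The result is % reduction of thrombus weight, with 5–10 rats per lot.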

Rattus norvegicus [4] = test: Antithrombotic activity at 100 mg/kg in rat; outline: as §2
Rattus norvegicus [5] = test: Effective dose administered orally (4h before injection of the thrombotic stimulus) with reduced thrombus weight in dose-related manner; settings: po
Rattus norvegicus [6] = test: Effective dose administered by intravenous route before injection of thrombogenic agent in rat model
Outline: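 Intravenous dosing in rats at various times before the factor Xa thrombogenic challenge. Thrombus was isolated from the vein segment, dried 24 h at 55 °C and weighed. ED50 was calculated by linear regression with 95% confidence limits.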

Rattus norvegicus [7] = test: Antithrombotic activity at 1/10 mg/kg in rat; outline: as §1
Rattus norvegicus [8] = test: Antithrombotic activity at 100 mg/kg for nonlethal dose in rat; outline: as §2

O=C(c1ccc(O[C@H]2OC[C@@H](O)[C@H](O)[C@H]2O)cc1)c1ccc([N+](=O)[O-])cc1
Activity (Rattus norvegicus [1]): 38% | LD50 (Rattus norvegicus [2]): 600 mg

O=C(c1ccc(O[C@@H]2OC[C@@H](O)[C@H](O)[C@H]2O)cc1)c1ccc(C(F)(F)F)cc1
Activity (Rattus norvegicus [1]): 0% | LD0 (Rattus norvegicus [3]): >800 mg

O=C(c1ccc(O[C@@H]2OC[C@@H](O)[C@H](O)[C@H]2O)cc1)c1cccc([N+](=O)[O-])c1
Activity (Rattus norvegicus [1]): 39% | LD0 (Rattus norvegicus [3]): >800 mg

O=C(c1ccc(O[C@@H]2OC[C@@H](O)[C@H](O)[C@H]2O)cc1)c1ccc(Cl)cc1Cl
Activity (Rattus norvegicus [1]): 18% | LD0 (Rattus norvegicus [3]): >800 mg

O=C(c1ccc(O[C@@H]2OC[C@@H](O)[C@H](O)[C@H]2O)cc1)c1ccc([N+](=O)[O-])cc1
Activity (Rattus norvegicus [1]): 0% | LD0 (Rattus norvegicus [3]): >800 mg

O[C@@H]1[C@@H](O)[C@H](Oc2ccc(Cc3ccc(Cl)cc3Cl)cc2)OC[C@H]1O
Activity (Rattus norvegicus [1]): 25% | LD50 (Rattus norvegicus [4]): 640 mg

OC(c1ccccc1)c1cccc(O[C@@H]2OC[C@@H](O)[C@H](O)[C@H]2O)c1 (some centres undefined)
Activity (Rattus norvegicus [1]): 19% | LD0 (Rattus norvegicus [3]): >800

O=C(c1ccc(Cl)cc1)c1ccc(O[C@@H]2OC[C@@H](O)[C@H](O)[C@H]2O)cc1
Activity (Rattus norvegicus [1]): 37% | LD0 (Rattus norvegicus [3]): >800 mg

O=C(c1ccc(O[C@@H]2O[C@H](CO)[C@@H](O)[C@H](O)[C@H]2O)cc1)c1ccc([N+](=O)[O-])cc1
Activity (Rattus norvegicus [1]): 0% | LD0 (Rattus norvegicus [3]): >800 mg

O=C(c1ccc(O[C@@H]2O[C@H](CO)[C@H](O[C@@H]3O[C@H](CO)[C@@H](O)[C@H](O)[C@H]3O)[C@H](O)[C@H]2O)cc1)c1ccc([N+](=O)[O-])cc1
Activity (Rattus norvegicus [1]): 17% | LD0 (Rattus norvegicus [3]): >800 mg

O[C@@H]1[C@@H](O)[C@H](Oc2ccc(Cc3ccc(Cl)cc3)cc2)OC[C@H]1O
Activity (Rattus norvegicus [1]): 22% | LD0 (Rattus norvegicus [3]): >800 mg

Cc1cc(C(=O)c2ccccc2C)ccc1O[C@@H]1OC[C@@H](O)[C@H](O)[C@H]1O
Activity (Rattus norvegicus [1]): 62%

OC(c1ccc(O[C@@H]2OC[C@@H](O)[C@H](O)[C@H]2O)cc1)c1ccccc1Cl (some centres undefined)
Activity (Rattus norvegicus [1]): 51% | LD0 (Rattus norvegicus [3]): >800 mg

O=C(c1ccccc1)c1ccc(O[C@@H]2O[C@H](CO)[C@@H](O)[C@H](O)[C@H]2O)cc1
Activity (Rattus norvegicus [1]): 25% | LD0 (Rattus norvegicus [3]): >800 mg

O=C(c1ccc(O[C@H]2O[C@H](CO)[C@@H](O)[C@H](O)[C@@H]2O)cc1)c1ccc([N+](=O)[O-])cc1
Activity (Rattus norvegicus [1]): 0% | LD0 (Rattus norvegicus [3]): >800 mg

OC(c1ccc(Cl)cc1)c1ccc(O[C@@H]2OC[C@@H](O)[C@H](O)[C@H]2O)cc1 (some centres undefined)
Activity (Rattus norvegicus [1]): 39% | LD0 (Rattus norvegicus [3]): >800 mg

O=C(c1ccc(OC2O[C@H](CO)[C@@H](O[C@@H]3O[C@H](CO)[C@H](O)[C@H](O)[C@H]3O)[C@H](O)[C@H]2O)cc1)c1ccc([N+](=O)[O-])cc1 (some centres undefined)
Activity (Rattus norvegicus [1]): 0% | LD0 (Rattus norvegicus [3]): >800 mg

O=[N+]([O-])c1cccc(C(O)c2ccc(O[C@@H]3OC[C@@H](O)[C@H](O)[C@H]3O)cc2)c1 (some centres undefined)
Activity (Rattus norvegicus [1]): 63% | LD50 (Rattus norvegicus [4]): 600 mg

O=C(c1ccc(Cl)cc1)c1ccc(O[C@@H]2O[C@H](CO)[C@H](O)[C@H](O)[C@H]2O)cc1
Activity (Rattus norvegicus [1]): 0% | LD0 (Rattus norvegicus [3]): >800 mg

C[C@@H]1O[C@H](Oc2ccc(C(=O)c3ccc([N+](=O)[O-])cc3)cc2)[C@H](O)[C@H](O)[C@H]1O
Activity (Rattus norvegicus [1]): 0% | LD0 (Rattus norvegicus [3]): >800 mg

OC(c1ccccc1)c1ccc(O[C@@H]2OC[C@@H](O)[C@H](O)[C@H]2O)cc1 (some centres undefined)
Activity (Rattus norvegicus [1]): 37% | LD0 (Rattus norvegicus [3]): >800 mg

O=[N+]([O-])c1cccc(Cc2ccc(O[C@@H]3OC[C@@H](O)[C@H](O)[C@H]3O)cc2)c1
Activity (Rattus norvegicus [1]): 32% | LD0 (Rattus norvegicus [3]): >800 mg

OC(c1ccc(Cl)cc1)c1cccc(O[C@@H]2OC[C@@H](O)[C@H](O)[C@H]2O)c1 (some centres undefined)
Activity (Rattus norvegicus [1]): 0% | LD0 (Rattus norvegicus [3]): >800 mg

O[C@@H]1[C@@H](O)[C@H](Oc2cccc(Cc3ccc(Cl)cc3)c2)OC[C@H]1O
Activity (Rattus norvegicus [1]): 46% | LD50 (Rattus norvegicus [4]): 500 mg

Cc1ccc(C(=O)c2cccc(O[C@@H]3OC[C@@H](O)[C@H](O)[C@H]3O)c2)cc1
Activity (Rattus norvegicus [1]): 0% | LD0 (Rattus norvegicus [3]): >800 mg

O=[N+]([O-])c1ccc(C(O)c2ccc(O[C@@H]3OC[C@@H](O)[C@H](O)[C@H]3O)cc2)cc1 (some centres undefined)
Activity (Rattus norvegicus [1]): 80% | ED50 (Rattus norvegicus [5]): 48 mg/kg | ED50 (Rattus norvegicus [6]): 17.8 mg/kg | LD0 (Rattus norvegicus [3]): >800 mg

O[C@@H]1[C@@H](O)[C@H](Oc2cccc(Cc3ccccc3)c2)OC[C@H]1O
Activity (Rattus norvegicus [1]): 39% | LD50 (Rattus norvegicus [4]): 200 mg

N#Cc1ccc(C(=O)c2ccc(O[C@@H]3OC[C@@H](O)[C@H](O)[C@H]3O)cc2)cc1
Activity (Rattus norvegicus [1]): 0%

O=C(c1ccc(Cl)cc1)c1ccc(O[C@@H]2O[C@H](CO)[C@@H](O)[C@H](O)[C@H]2O)cc1
Activity (Rattus norvegicus [1]): 0% | LD0 (Rattus norvegicus [3]): >800 mg

Cc1cc(C(O)c2ccccc2C)ccc1O[C@@H]1OC[C@@H](O)[C@H](O)[C@H]1O (some centres undefined)
Activity (Rattus norvegicus [1]): 14% | LD50 (Rattus norvegicus [4]): 450 mg

O=C(O)C1OC(OC2C(COS(=O)(=O)O)OC(CO)C(NS(=O)(=O)O)C2O)C(OS(=O)(=O)O)C(O)C1CO (centres undefined)
ED50 (Rattus norvegicus [6]): 0.15 mg/kg

O=C(c1ccc([N+](=O)[O-])cc1)c1cccc(O[C@@H]2OC[C@@H](O)[C@H](O)[C@H]2O)c1
Activity (Rattus norvegicus [1]): 61% | LD0 (Rattus norvegicus [3]): >800 mg

Cc1ccc(O[C@@H]2OC[C@@H](O)[C@H](O)[C@H]2O)c(C(=O)c2ccccc2C)c1
Activity (Rattus norvegicus [1]): 0% | LD0 (Rattus norvegicus [3]): >800 mg

O[C@@H]1[C@@H](O)[C@H](Oc2ccc(Cc3ccccc3)cc2)OC[C@H]1O
Activity (Rattus norvegicus [1]): 12% | LD0 (Rattus norvegicus [3]): >800 mg

O[C@@H]1[C@@H](O)[C@H](Oc2ccc(Cc3ccccc3Cl)cc2)OC[C@H]1O
Activity (Rattus norvegicus [1]): 0% | LD0 (Rattus norvegicus [3]): >800 mg

O=C(c1ccc(O[C@@H]2O[C@H](CO)[C@H](O)[C@H](O)[C@H]2O)cc1)c1ccc([N+](=O)[O-])cc1
Activity (Rattus norvegicus [1]): 0% | LD0 (Rattus norvegicus [3]): >800 mg

O=C(c1ccc(O[C@@H]2OC[C@@H](O)[C@H](O)[C@H]2O)cc1)c1ccccc1Cl
Activity (Rattus norvegicus [1]): 76% | LD0 (Rattus norvegicus [3]): >800 mg

O=C(c1ccc(O[C@@H]2O[C@H](CO)[C@@H](O)[C@H](O)[C@@H]2O)cc1)c1ccc([N+](=O)[O-])cc1
Activity (Rattus norvegicus [1]): 0% | LD0 (Rattus norvegicus [3]): >800 mg

O=C(c1ccccc1)c1ccc(O[C@@H]2OC[C@@H](O)[C@H](O)[C@H]2O)cc1
LD50 (Rattus norvegicus [7]): 750 mg | Activity (Rattus norvegicus [1]): 77%

Cc1ccc(C(=O)c2ccc(O[C@@H]3OC[C@@H](O)[C@H](O)[C@H]3O)cc2)cc1
Activity (Rattus norvegicus [1]): 0% | LD0 (Rattus norvegicus [3]): >800 mg

O=C(c1ccccc1)c1cccc(O[C@@H]2OC[C@@H](O)[C@H](O)[C@H]2O)c1
Activity (Rattus norvegicus [1]): 60% | LD0 (Rattus norvegicus [3]): >800 mg

O=C(c1ccc(Cl)cc1)c1cccc(O[C@@H]2OC[C@@H](O)[C@H](O)[C@H]2O)c1
Activity (Rattus norvegicus [1]): 0% | LD50 (Rattus norvegicus [8]): 220 mg

O=[N+]([O-])c1ccc(Cc2ccc(O[C@@H]3OC[C@@H](O)[C@H](O)[C@H]3O)cc2)cc1
Activity (Rattus norvegicus [1]): 80% | LD50 (Rattus norvegicus [4]): 650 mg | ED50 (Rattus norvegicus [5]): 24 mg/kg

COc1ccc(C(=O)c2ccc(O[C@@H]3OC[C@@H](O)[C@H](O)[C@H]3O)cc2)cc1
Activity (Rattus norvegicus [1]): 44% | LD0 (Rattus norvegicus [3]): >800 mg

Cc1ccccc1C(=O)c1cccc(O[C@@H]2OC[C@@H](O)[C@H](O)[C@H]2O)c1
Activity (Rattus norvegicus [1]): 0% | LD0 (Rattus norvegicus [3]): >800 mg

OC(c1ccc(O[C@@H]2OC[C@@H](O)[C@H](O)[C@H]2O)cc1)c1ccc(Cl)cc1Cl (some centres undefined)
Activity (Rattus norvegicus [1]): 37% | LD50 (Rattus norvegicus [4]): 350 mg

COc1ccc(Cc2ccc(O[C@@H]3OC[C@@H](O)[C@H](O)[C@H]3O)cc2)cc1
Activity (Rattus norvegicus [1]): 43% | LD0 (Rattus norvegicus [3]): >800 mg

— ChEMBL document CHEMBL1127013, “Glycosylated derivatives of benzophenone, benzhydrol, and benzhydril as potential venous antithrombotic agents” (1993)
